A selection: hits, their analogues and other compounds. The true share with any hit is near 6.7%.
CSC inhib: cancer stem cell inhibition | cancer stem cell-like cells viability, luminescence | inhibition, % at 7.5 µM | actives 1.1% (n = 300,000) | AID 2717; in the data active means inhibition above about 75%; tested in HMLE shEcad cells
GRIN3A LBD mod: NR3A (human) ligand-binding domain modulation. NR3A LBD differential scanning fluorimetry, Tm shift; 0% = protein alone, 100% = glycine-bound protein. actives 2.5% (n = 340,000). Tm shift relative to glycine control, % at 25 µM;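 active means melting temperature shift of at least 10% of the positive control shift, at one fixed dose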
T cruzi inh: blocks replication of Trypanosoma cruzi; T. cruzi beta-gal in NIH3T3, luminescence, 90 h; inhibition, % (test concentration not listed); actives 1.4% (n = 300,000); AID 1885;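 active means mean inhibition across valid replicates above about 55%, limit read from the data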;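 further: signal also drops with host cell toxicity which is not excluded here; 0% = plate median of DMSO wells and 100% = zero luminescence signal; higher percent means less beta-gal luminescence so fewer parasites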
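System: mouse NIH/3T3 fibroblasts infected with β-gal-expressing T. cruzi Tulahuen C4 / Input: NIH/3T3 cells, 5,000 per well / Buffer or medium: Low-serum DMEM with 2% FBS / Probe or stimulus: 5000 reporter trypomastigotes per well / Schedule: ≥90 h infection period, 3 h prior cell attachment / Measured by: GalScreen luminescence, 60 min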
PREPL inh: inhibits the human prolyl oligopeptidase-like enzyme; recombinant PREPL, fluorescence polarization activity-based probe; actives 0.68% (n = 320,000); AID 2751; inhibition, % at 5.96 µM; in the data active means inhibition above about 43%;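 further: 0% = enzyme with DMSO and 100% = wells lacking enzyme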
Target sequence (Q4J6C6 whole entry, looked up): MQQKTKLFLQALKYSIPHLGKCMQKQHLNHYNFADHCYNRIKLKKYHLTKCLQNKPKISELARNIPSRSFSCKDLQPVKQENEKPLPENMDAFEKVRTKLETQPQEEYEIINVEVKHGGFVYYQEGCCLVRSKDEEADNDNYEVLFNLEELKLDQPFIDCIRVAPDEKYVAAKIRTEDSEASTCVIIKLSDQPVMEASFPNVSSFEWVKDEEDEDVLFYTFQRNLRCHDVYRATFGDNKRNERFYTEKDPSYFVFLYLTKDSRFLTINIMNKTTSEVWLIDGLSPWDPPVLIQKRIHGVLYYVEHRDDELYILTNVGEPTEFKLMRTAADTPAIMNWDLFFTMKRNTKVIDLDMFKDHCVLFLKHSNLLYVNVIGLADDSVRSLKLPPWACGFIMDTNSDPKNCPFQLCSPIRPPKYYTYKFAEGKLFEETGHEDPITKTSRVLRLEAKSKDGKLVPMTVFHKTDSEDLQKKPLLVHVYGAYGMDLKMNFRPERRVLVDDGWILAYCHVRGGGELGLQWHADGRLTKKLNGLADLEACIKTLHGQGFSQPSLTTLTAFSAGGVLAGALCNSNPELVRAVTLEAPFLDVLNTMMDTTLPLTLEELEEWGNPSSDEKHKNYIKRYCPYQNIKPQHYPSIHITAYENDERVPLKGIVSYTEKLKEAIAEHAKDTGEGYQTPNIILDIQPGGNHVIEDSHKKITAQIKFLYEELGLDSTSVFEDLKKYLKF
Beta apoptosis: beta cell apoptosis inhibition; INS-1E cytokine-induced death, ATP luminescence, 48 h; percent of positive-control rescue, neutral wells zero; protection from apoptosis, % (concentration not given with the values); actives 0.8% (n = 300,000); AID 435005;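 active means Every replicate reaches about 75%, or at least half do and their mean reaches it too, limit read from the data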;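 further: 0% = cytokine-treated negative control wells and 100% = positive control rescue; higher means more ATP so stronger rescue from cytokine killing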
CHOP inhibitor: CHOP inhibition in unfolded protein response; CHO-K1 CHOP-promoter luciferase, tunicamycin-induced, 15-18 h; inhibition, % at 10 µM; actives 3.8% (n = 220,000);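 active means compounds that reduced the stress-induced luciferase reporter signal by more than about 70% of percent inhibition, limit read from the data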;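 further: 0% = tunicamycin plus vehicle and 100% = wells without tunicamycin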
* marks the source's active call; other numbers are inactive results; nt = not tested or not shown; ! = not confirmed by another sample.

SMILES	CSC inhib	GRIN3A LBD mod	T cruzi inh	PREPL inh	Beta apoptosis	CHOP inhibitor
CCOC(=O)c1c(CC(C)C)csc1/N=C/C1C(=O)CC(C)(C)CC1=O	-3	6	-10	0	-9	72*
O=C(Cn1cnc2cc([N+](=O)[O-])ccc2c1=O)Nc1ccc2c(c1)CCC2	nt	0	64*	-56	-3	-9
CCCN(CCC)c1nc2ccccc2n2c(C)nnc12	0	2	36	6	-1	83*
O=C(N/N=C/c1ccc2c(c1)OCO2)C1COc2ccccc2O1 (stereo unspecified)	nt	0	-6	17	nt	-18
Cn1c(=O)c2[nH]c(-c3ccccc3)c(O)c2n(C)c1=O	-13	12*	2	-43	-2	16
COc1cccc(NC(=O)COC(=O)C2CC3CCCC(C2)C3=O)c1 (stereo unspecified)	nt	-1	nt	3	-3	nt
CCCCn1c(N)c(N(CCOC)C(=O)c2cc(S(=O)(=O)N3CCCCC3)ccc2Cl)c(=O)[nH]c1=O	-4	20*	10	13	-3	nt
Clc1ccccc1N=Nc1ccccn1	nt	13*	nt	nt	nt	nt
O=C(NC(=S)NCCc1ccccc1)c1cccc(Cl)c1	4	-6	8	-16	nt	nt
COc1ccc(C2CC(=O)Oc3c(C(C)C)ccc(C)c32)cc1 (stereo unspecified)	nt	13*	nt	nt	nt	nt
Cc1ccc(C(=O)N/N=C\c2ccc(-c3ccc(Cl)cc3)o2)cn1	31	13*	-2	15	4	1
CC1Cc2ccccc2N1C(=O)CN1CCC(n2nnc3cc(C(F)(F)F)ccc32)CC1 (stereo unspecified)	24	-2	44	-1	10	41
CN(c1ccc(OCC(=O)Nc2nc3ccccc3s2)cc1)S(=O)(=O)c1ccccc1	24	-1	-3	-25	3	20
Cc1ccc(NC(=O)C2CCN(c3cnccn3)CC2)cc1	-3	3	63*	14	-4	-17
CC(=O)Nc1ccc(NC(=O)c2cccc(-c3cc4ccccc4oc3=O)c2)cc1	-10	-4	10	6	0	-15
Cc1ccnc(NC(=O)CCC(=O)N(CC(=O)NCc2ccc(F)cc2)CC2CCCO2)c1 (stereo unspecified)	-20	0	3	0	-11	nt
O=C(N/N=C/c1ccccc1)c1c(O)c2ccccc2[nH]c1=O	19	2	7	-8	124*	78*
Cc1ccc(NCC(=O)c2ccc(C)cc2)cc1	7	-1	56*	-5	nt	nt
Oc1ccc(Nc2ncnc3c2oc2ccccc23)cc1	5	16*	-26	0	7	nt
Cc1ccc(N2C(=O)CC(Sc3nc4ccccc4o3)C2=O)cc1Cl (stereo unspecified)	-6	-4	69*	-28	-10	8
CSc1nsc2nc(=O)c(/C=C3\C(C)=Nc4ccc(C)cc43)c(N)n12	48	21*	-11	0	14	1
O=C(N/N=C\c1cccnc1)c1cc(-c2ccc(Cl)s2)[nH]n1	17	23*	-10	-2	8	-12
CCC(C)N=C1Sc2nc3ccc(C)cc3cc2CN1CCOC (stereo unspecified)	10	4	32	13	-3	32
Cc1ccc(-c2cn(-c3ccc(SC(F)F)cc3)c3[n+]2CCC3)cc1	nt	-2	29	9	82*	-9
COc1cc(NC(=O)CN2C(=O)C(=O)N(C3CCCC3)C2=O)cc(OC)c1	-3	-36	nt	1	-3	nt
SMILES	CSC inhib	GRIN3A LBD mod	T cruzi inh	PREPL inh	Beta apoptosis	CHOP inhibitor
Cc1ccc2c(c1)/C(=N/OC(=O)c1ccc(F)cc1)CCS2	-10	5	8	1	-8	-3
CC(=O)Nc1ccc2nc(C3CC3)n(Cc3ccc(Cl)cc3)c(=O)c2c1	2	0	27	-13	-4	-17
NNc1nc(-c2ccccc2Cl)nc2ccccc12	-4	-4	-3	9	0	nt
COc1cc(/C=N/Nc2snc(SC)c2C#N)ccc1O	58	20*	-80	17	27	-97
CC(=O)Nc1cc2nn(-c3ccccc3)nc2cc1Cl	10	1	-13	9	-1	-9
CCc1nc2ccc(C(=O)NCCCN3CCN(c4ccccc4F)CC3)cc2nc1CC	-4	-3	14	26	3	nt
CC(=O)c1ccc(N2CCN(C(=O)CCCc3nc4ccccc4s3)CC2)cc1	-7	-1	-3	19	7	25
O=C(Cn1cc(Cl)ccc1=O)c1ccc(Cl)cc1	-14	0	-26	-7	2	-11
COc1ccc(N/N=C(/C)c2cnnc(-c3ccccc3)n2)cc1	10	13*	19	11	8	37
CC(=O)Nc1ccc(NC(=O)Cn2nc([N+](=O)[O-])c(Br)c2C)cc1	-4	2	42	-4	-2	16
O=C(CSC1=NS(=O)(=O)c2cc(Cl)ccc2N1)Nc1cccc(F)c1	-9	19*	2	-6	-5	nt
Cc1c(C=O)c2ccccc2n1CC(=O)N1CCc2ccccc2C1	-15	2	3	-14	-1	8
O=C(COc1ccc(NC(=O)c2cccs2)cc1)c1ccc(F)cc1	23	27*	7	5	0	nt
O=C(/C=C/c1ccco1)Nc1ccc(-c2nc3ccccc3[nH]2)cc1	66	30*	-45	-7	-2	96*
CCOc1ccc(-c2cc(C(=O)NCCCN3CCCC3)c3ccccc3n2)cc1	2	-1	28	0	4	nt
CCCNS(=O)(=O)c1ccc(OCC(=O)NCC2CCCO2)cc1 (stereo unspecified)	6	1	-2	7	-6	nt
COc1ccc(N2C(=O)CSC23C(=O)N2CCCc4cccc3c42)cc1 (stereo unspecified)	-6	-2	5	7	4	-2
CN(C)c1ccc(CNCCC2CCOC(C)(C)C2)cc1 (stereo unspecified)	4	nt	58*	12	-4	15
Cc1occc1C(=O)Nc1ccc(OCc2ccccc2)cc1	90*	26*	-10	10	18	26
CC1(C)Cc2nc3scc(NC(=O)c4ccccc4)c3cc2CO1	-9	1	0	9	12	10
CCCOc1ccc(C(=O)Nc2ccc(NC(=O)c3cccs3)cc2)cc1	nt	14*	8	3	-2	nt

Screening results deposited in PubChem by several laboratories.
